From ChEMBL document CHEMBL4340580, “Antibacterial and Inhibitory Activities against Nitric Oxide Production of Coumaronochromones and Prenylated Isoflavones from Millettia extensa” (J Nat Prod, 2019) come the findings set out here.

For one data set, the system named is RAW264.7. Nature of the data set: Inhibition of LPS-induced nitric oxide production in mouse RAW264.7 cells incubated for 24 hrs by Griess reagent based assay. It counts as functional, cell-based. Summed up: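 RAW 264.7 cells were seeded at 5.0 × 10^5 cells/mL and held 24 h at 37 °C, 5% CO2. Medium was discarded and cells were stimulated with 1 μg/mL LPS with or without compound for 24 h at 37 °C. Supernatant was mixed 1:1 with Griess reagent for 10 min at room temperature. Absorbance was read at 570 nm against a sodium nitrite calibration curve, giving IC50.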
In general terms: Nitrite, measured by Griess reagent, commonly stands in for NO production.

Data set [1] can be described thus: Toxicity in mouse RAW264.7 cells assessed as cell viability at 10 uM by MTT assay. In kind it is cell-based. The conditions noted are these: read-out: Activity. A general note: Tetrazolium assays rely on reduction of a dye to a coloured formazan, in cell work by metabolically active cells.
In data set [2] the test system is Micrococcus luteus. The data set is described as follows: Antibacterial activity against Micrococcus luteus by CLSI protocol based method. It counts as functional. An outline of the steps:
(§1)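 Strains came from the Microbiological Resources Center, Bangkok, Thailand. Antibacterial testing followed Clinical and Laboratory Standards Institute recommendations.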

The subject of data set [3] is Streptococcus mutans. Nature of the data set: Antibacterial activity against Streptococcus mutans by CLSI protocol based method. In kind it is functional. Summed up: as §1
Data set [4] has as its system Staphylococcus epidermidis. The data set is described as follows: Antibacterial activity against Staphylococcus epidermidis by CLSI protocol based method. It counts as functional. An outline of the steps: as §1
The test system of data set [5] is Bacillus cereus. The data set is described as follows: Antibacterial activity against Bacillus cereus by CLSI protocol based method. In kind it is functional. Summed up:
as §1

A further data set relates to Staphylococcus aureus. The data set is described as follows: Antibacterial activity against Staphylococcus aureus by CLSI protocol based method. It counts as functional. Summed up:
as §1

Data set [6] concerns Pseudomonas aeruginosa. The data set is described as follows: Antibacterial activity against Pseudomonas aeruginosa by CLSI protocol based method. It counts as functional. Summed up: as §1
Data set [7] concerns Escherichia coli. Nature of the data set: Antibacterial activity against Escherichia coli by CLSI protocol based method. It counts as functional. Summed up:
as §1

Data set [8] concerns Shigella flexneri. Nature of the data set: Antibacterial activity against Shigella flexneri by CLSI protocol based method. It counts as functional. An outline of the steps: as §1
Data set [9] has as its system Micrococcus luteus. The data set is described as follows: Antibacterial activity against Micrococcus luteus at >128 ug/ml by CLSI protocol based method. In kind it is functional, organism-based. An outline of the steps:
as §1

In data set [10] the test system is Streptococcus mutans. Nature of the data set: Antibacterial activity against Streptococcus mutans at >128 ug/ml by CLSI protocol based method. In kind it is functional, organism-based. An outline of the steps: as §1
The subject of data set [11] is Bacillus cereus. Nature of the data set: Antibacterial activity against Bacillus cereus at >128 ug/ml by CLSI protocol based method. In kind it is functional, organism-based. Summed up:
as §1

For data set [12], the system named is Pseudomonas aeruginosa. Nature of the data set: Antibacterial activity against Pseudomonas aeruginosa at >128 ug/ml by CLSI protocol based method. It counts as functional, organism-based. Summed up:
as §1

In data set [13] the test system is Escherichia coli. Nature of the data set: Antibacterial activity against Escherichia coli at >128 ug/ml by CLSI protocol based method. In kind it is functional, organism-based. Summed up:
as §1

In data set [14] the test system is Shigella flexneri. Nature of the data set: Antibacterial activity against Shigella flexneri at >128 ug/ml by CLSI protocol based method. In kind it is functional, organism-based. Summed up: as §1
[15] abbreviates: Mus musculus, RAW264.7, 24 h, read-out: IC50.

Converted amounts (≈) assume the structure as drawn. The source made the active and inactive calls. The calls are words filed in the database; no cut-off is given here.

By IC50 is commonly meant the concentration needed to halve the response being measured. In the case of `CC(C)=CCc1c2c(c(O)c3c(=O)c(-c4ccc(O)cc4O)coc13)C=CC(C)(C)O2`, in the data set with RAW264.7 (raw264.7), the 50% inhibitory concentration (IC50) entry is recorded as “Not Active”. The viability at 10 µM in [1] stood at 75.5%.

As usually defined, the MIC is the least concentration at which growth counts as inhibited. Take `COc1cc(-c2coc3cc4c(c(O)c3c2=O)C=CC(C)(C)O4)c(OC)cc1OCC=C(C)C`: the concentration for half-maximal inhibition (IC50) entry in the data set with RAW264.7 (raw264.7) is recorded as “Not Active”. Moreover, the viability at 10 µM in data set [1] was 60.1%. Besides, the MIC result in the data set with Micrococcus luteus [2], with Streptococcus mutans [3], in the data set on Bacillus cereus [5], with Pseudomonas aeruginosa [6] and in the data set on Escherichia coli [7] was “inactive” each time. Besides, the MIC (in data set [4]; in the data set on Staphylococcus aureus; against Shigella flexneri [8]) was 128 µg/mL (≈ 276 µM) in each case. Besides, the outcome in the data set with Micrococcus luteus [9], with Streptococcus mutans [10], in the data set with Bacillus cereus [11], with Pseudomonas aeruginosa [12] and in the data set with Escherichia coli [13] was inactive.

As to `CN[C@H](CC(C)C)C(=O)N[C@H]1C(=O)N[C@@H](CC(N)=O)C(=O)N[C@H]2C(=O)N[C@H]3C(=O)N[C@H](C(=O)N[C@H](C(=O)O)c4cc(O)cc(O)c4-c4cc3ccc4O)[C@H](O)c3ccc(c(Cl)c3)Oc3cc2cc(c3O[C@@H]2O[C@H](CO)[C@@H](O)[C@H](O)[C@H]2O[C@H]2C[C@](C)(N)[C@H](O)[C@H](C)O2)Oc2ccc(cc2Cl)[C@H]1O` [VANCOMYCIN], the MIC is 0.25 µg/mL (≈ 0.173 µM) in the data set on Micrococcus luteus [2]; 0.25 µg/mL (≈ 0.173 µM) in the data set with Streptococcus mutans [3]; 0.25 µg/mL (≈ 0.173 µM) in data set [4]; 0.125 µg/mL (≈ 0.0863 µM) with Bacillus cereus [5]; 0.25 µg/mL (≈ 0.173 µM) against Staphylococcus aureus.

`COc1ccc2c(c1)c(CC(=O)O)c(C)n2C(=O)c1ccc(Cl)cc1` [INDOMETHACIN]: the half-maximal inhibitory concentration (IC50) with RAW264.7 (setting [15]) worked out at 62.9 µM.

In the case of `CC(C)=CCc1c2c(c(O)c3c(=O)c(-c4ccc(O)cc4)coc13)C=CC(C)(C)O2` [WARANGALONE], in the data set on RAW264.7 (setting [15]), the IC50 stood at 8.5 µM. Also, in [1], the viability at 10 µM came out at 86.5%.

For GENTAMICIN, the MIC with Escherichia coli [7] amounted to 0.25 µg/mL.

Consider `CC1(C)C=Cc2c(c(CCO)c3occ(-c4ccc(O)c(O)c4)c(=O)c3c2O)O1`, for which the IC50 result in the data set with RAW264.7 (raw264.7) is “Not Active”. For the same molecule, the viability at 10 µM in [1] amounted to 68.2%. Further, the MIC against Micrococcus luteus [2] is 32 µg/mL (≈ 80.7 µM); against Streptococcus mutans [3], 128 µg/mL (≈ 323 µM); in [4] it was 128 µg/mL (≈ 323 µM); with Escherichia coli [7], 128 µg/mL (≈ 323 µM). For the same molecule, the MIC result with Pseudomonas aeruginosa [6] and in the data set with Shigella flexneri [8] was “inactive” each time. In addition, the result in the data set with Pseudomonas aeruginosa [12] and with Shigella flexneri [14] was inactive.

As to `CC(C)=CCc1c2c(c(O)c3c(=O)c4c(oc5cc(O)ccc54)oc13)C=CC(C)(C)O2`, in the data set on RAW264.7 (raw264.7), the IC50 result was “Not Active”. Besides, the viability at 10 µM in data set [1] turned out to be 79.2%. The MIC entry in the data set on Micrococcus luteus [2], with Streptococcus mutans [3], in the data set with Pseudomonas aeruginosa [6] and in the data set on Escherichia coli [7] was “inactive” throughout. Further, the MIC (in data set [4]; against Bacillus cereus [5]; with Staphylococcus aureus; in the data set with Shigella flexneri [8]) was 128 µg/mL (≈ 306 µM) each time. Also, the outcome in the data set on Micrococcus luteus [9], in the data set on Streptococcus mutans [10], in the data set with Pseudomonas aeruginosa [12] and with Escherichia coli [13] was inactive.

On to `COc1c2c(cc3c1C(=O)[C@]1(O)c4ccc(OCC=C(C)C)cc4O[C@@H]1O3)OC(C)(C)C=C2`, for which the IC50 result in the data set with RAW264.7 (raw264.7) was “Not Active”. In data set [1], the viability at 10 µM was 64.4%. Further, the minimum inhibitory concentration (MIC) was 64 µg/mL (≈ 142 µM) against Micrococcus luteus [2]; 128 µg/mL (≈ 284 µM) against Streptococcus mutans [3]; 128 µg/mL (≈ 284 µM) in data set [4]; 32 µg/mL (≈ 71 µM) in the data set with Bacillus cereus [5]; 32 µg/mL (≈ 71 µM) against Staphylococcus aureus. For the same molecule, the MIC result in the data set on Pseudomonas aeruginosa [6], in the data set with Escherichia coli [7] and in the data set on Shigella flexneri [8] was “inactive” each time. Besides, the result with Pseudomonas aeruginosa [12], in the data set with Escherichia coli [13] and with Shigella flexneri [14] was inactive.

`C=CC(C)(C)c1cc(-c2coc3cc4c(c(OC)c3c2=O)C=CC(C)(C)O4)c(O)cc1O`: the MIC against Micrococcus luteus [2] came out at 32 µg/mL (≈ 73.6 µM); against Streptococcus mutans [3], 128 µg/mL (≈ 295 µM); in [4] it was 128 µg/mL (≈ 295 µM); against Bacillus cereus [5], 8 µg/mL (≈ 18.4 µM); with Staphylococcus aureus, 8 µg/mL (≈ 18.4 µM); in the data set on Pseudomonas aeruginosa [6], 128 µg/mL (≈ 295 µM). In the data set on Escherichia coli [7], it took 128 µg/mL (≈ 295 µM) to inhibit growth (MIC). Besides, in the data set with Shigella flexneri [8], the MIC result is “inactive”. Further, the result with Shigella flexneri [14] was inactive.

For `COc1c2c(cc3occ(-c4ccc(OCC=C(C)C)cc4)c(=O)c13)OC(C)(C)C=C2`, the IC50 entry with RAW264.7 (raw264.7) was “Not Active”. Moreover, the viability at 10 µM in data set [1] came to 68.7%. The outcome in the data set with Pseudomonas aeruginosa [12] was inactive.

On to `CC(C)=CCC1=C(O)c2c(occ(-c3ccc(O)c(O)c3)c2=O)C(CC=C(C)C)(CC=C(C)C)C1=O`, for which the MIC was determined as 2 µg/mL (≈ 4.08 µM) in the data set on Micrococcus luteus [2]; 16 µg/mL (≈ 32.6 µM) in the data set with Streptococcus mutans [3]; 4 µg/mL (≈ 8.15 µM) in data set [4]; 32 µg/mL (≈ 65.2 µM) with Bacillus cereus [5]; 4 µg/mL (≈ 8.15 µM) in the data set with Staphylococcus aureus; 128 µg/mL (≈ 261 µM) against Pseudomonas aeruginosa [6]. In addition, the MIC with Escherichia coli [7] and against Shigella flexneri [8] was 128 µg/mL (≈ 261 µM) in each case.

Regarding `C=CC(C)(C)c1cc(-c2coc3cc4c(c(O)c3c2=O)C=CC(C)(C)O4)ccc1O`, in the data set with RAW264.7 (raw264.7), the concentration for half-maximal inhibition (IC50) entry is “Not Active”. For the same molecule, the viability at 10 µM in data set [1] came out at 61.1%. The MIC with Micrococcus luteus [2] is 64 µg/mL (≈ 158 µM); in the data set with Streptococcus mutans [3], 128 µg/mL (≈ 316 µM); in [4], 128 µg/mL (≈ 316 µM); with Bacillus cereus [5] it was 64 µg/mL (≈ 158 µM); against Staphylococcus aureus it was 64 µg/mL (≈ 158 µM); with Shigella flexneri [8], 128 µg/mL (≈ 316 µM). Besides, the MIC result in the data set with Pseudomonas aeruginosa [6] and in the data set with Escherichia coli [7] was “inactive” in each case. For the same molecule, the outcome in the data set on Pseudomonas aeruginosa [12] and in the data set with Escherichia coli [13] was inactive.

On to `CC(C)=CCc1c(O)c(CC=C(C)C)c2occ(-c3ccc(O)c(O)c3)c(=O)c2c1O`, for which, in the data set with RAW264.7 (setting [15]), the IC50 turned out to be 14.3 µM. Besides, the viability at 10 µM in [1] was 90.2%. The MIC against Micrococcus luteus [2] turned out to be 16 µg/mL (≈ 37.9 µM); against Streptococcus mutans [3] it was 16 µg/mL (≈ 37.9 µM); in [4] it was 128 µg/mL (≈ 303 µM); against Bacillus cereus [5], 16 µg/mL (≈ 37.9 µM); in the data set with Staphylococcus aureus, 32 µg/mL (≈ 75.7 µM); against Pseudomonas aeruginosa [6] it was 128 µg/mL (≈ 303 µM). In addition, the MIC in the data set with Escherichia coli [7] and against Shigella flexneri [8] was 128 µg/mL (≈ 303 µM) throughout.

For `CC(C)=CCOc1ccc2c(c1)O[C@@H]1Oc3cc4c(c(O)c3C(=O)[C@]21O)C=CC(C)(C)O4`, the IC50 result in the data set with RAW264.7 (raw264.7) was “Not Active”. Further, in data set [1], the viability at 10 µM stood at 65.3%. Further, the MIC in the data set on Micrococcus luteus [2] is 64 µg/mL (≈ 147 µM); with Streptococcus mutans [3] it was 128 µg/mL (≈ 293 µM); in data set [4], 128 µg/mL (≈ 293 µM); in the data set with Bacillus cereus [5], 32 µg/mL (≈ 73.3 µM); in the data set on Staphylococcus aureus, 32 µg/mL (≈ 73.3 µM). The MIC entry in the data set on Pseudomonas aeruginosa [6], in the data set on Escherichia coli [7] and with Shigella flexneri [8] was “inactive” each time. The outcome with Pseudomonas aeruginosa [12], in the data set with Escherichia coli [13] and with Shigella flexneri [14] was inactive.

For the molecule `CC(C)=CCC1=C(O)c2c(occ(-c3ccc(O)cc3O)c2=O)C(CC=C(C)C)(CC=C(C)C)C1=O`, in the data set on RAW264.7 (raw264.7), the IC50 entry was “Not Active”. The viability at 10 µM in data set [1] worked out at 75.5%.
